≈ marks a conversion by molar mass, not a printed value.
Experiments:
[1] = format: in vivo, athymic nude rats; settings: for route of clearance: images through 24 h
[2] = aqueous solubility; format: physicochemical; settings: water
[3] = tested on: pancreatic cancer cells MiaPaCa-2; assay: cell proliferation by hexosaminidase assay; format: cell-based; settings: MiaPaCa-2 cells, 1 and 10 μM, 24–72 h
How it was run: (§1)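 Cells seeded at 5×10^3/well, attached overnight, then exposed to the test compound for 24, 48 and 72 h. The compound was given from DMSO at 0.1% final DMSO in medium with 5% FBS, with DMSO-only controls. H441 were maintained in McCoy's 5A with 5% FBS. Panc-1 and MiaPaCa-2 were maintained in RPMI 1640 with 10% FBS. Readout was hexosaminidase: 7.5 mM p-nitrophenyl substrate solution (citrate, pH 5), 37°C 30 min, glycine/EDTA stop (pH 10.4), A405.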

[4] = tested on: lung adenocarcinoma H441 cells; assay: cell proliferation by hexosaminidase assay; format: cell-based, Human; settings: 1 and 10 μM, 24–72 h
How it was run: as §1

[5] = tested on: xenograft Panc-1 tumors; assay: mouse model of xenograft Panc-1 tumors; format: in vivo, athymic nude mice; settings: 5 μg intraperitoneal daily for 3 weeks
How it was run: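 Five-week-old male athymic nude mice received 1 × 10^6 Panc-1 cells in each flank. Once tumors reached about 500 mm3, the test compound was given intraperitoneally at 5 μg/injection daily for 3 weeks. Tumors were measured weekly by caliper, with volume = length × width × depth × 0.5236. Tumors were excised and weighed at sacrifice. n = 4 per group versus untreated control, significance at p < 0.05.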

[6] = tested on: pancreatic cancer cells Panc-1; assay: cell proliferation by hexosaminidase assay; format: cell-based; settings: Panc-1 cells, 1 and 10 μM, 24–72 h
How it was run: as §1

[7] = Tc-99m-labeled EFAH, intravenous, rats, 24 h

Tc-99m-labeled N-{2-[3,5-Bis-(2-fluorobenzylidene)-4-oxo-piperidin-1-yl]-ethyl}-6-hydrazinonicotinamide [Tc-99m-EFAH]
accumulation of radiolabeled compound in tumor tissue ([1]; intravenous, rats with H441 xenograft, 24 h): measurable, but little | route of clearance ([1]; intravenous, rats): clearance depended on hepatobiliary route | free Tc-99m radioactivity in rat urine by HPLC ([1]; urine collected after 30 min of injection): no free Tc-99m radioactivity was found

NNc1ccc(C(=O)NCCN2CC(=Cc3ccccc3F)C(=O)C(=Cc3ccccc3F)C2)cn1 [EFAH, N-{2-[3,5-Bis-(2-fluorobenzylidene)-4-oxo-piperidin-1-yl]-ethyl}-6-hydrazinonicotinamide]
injected dose accumulated in intestine [1, 7]: ~14.3% | injected dose accumulated in liver [1, 7]: Approximately 23.7% | route of clearance ([1]; intravenous, rats): mostly eliminated by hepatobiliary route | solubility [2]: 3500 µg/mL (≈ 7.15 mM) | anti-proliferative activity compared with EF24 [3]: as effective as EF24 | anti-proliferative activity compared with EF24 [4]: as effective as EF24 | excised tumor weight ([5]; at necropsy, control about 2.5 g): 0.45 g | mean tumor volume reduction ([5]; versus control): 79% | tumor weight decrease ([5]; versus control): 82% | anti-proliferative activity compared with EF24 [6]: as effective as EF24

O=C1C(=Cc2ccccc2F)CNCC1=Cc1ccccc1F [EF24, 3,5-Bis-(2-fluorobenzylidene)-4-piperidone, reference compound]
solubility [2]: 1200 µg/mL (≈ 3.85 mM)
